What is called IC50 is the concentration needed to halve the response being measured.

Where only a bound is given, the exact number is not on record here.

These results are taken from ChEMBL document CHEMBL4477241, “Structure-Activity Relationship Studies for Enhancer of Zeste Homologue 2 (EZH2) and Enhancer of Zeste Homologue 1 (EZH1) Inhibitors” (J Med Chem, 2016).

In assay [1] the target is Histone-lysine N-methyltransferase EZH2 (Homo sapiens, UniProt O75530+Q15022+Q15910). In words: Inhibition of EZH2 histone methyltransferase activity of EZH2/EED/SUZ12 protein complex (unknown origin) using histone H3 peptide as substrate (21 to 44 residues) in presence of [3H]-S-adenosylmethionine after 2 hrs by scintillation proximity assay. In outline:
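20 nM EZH2 trimeric complex with 2 μM 3H-SAM and 1 μM biotinylated H3(21–44) in 20 mM Tris-HCl pH 8, 5 mM DTT, 0.01% Triton X-100. Incubated 1 h at 23 °C, quenched with guanidine hydrochloride, then 2 h streptavidin flash-plate capture. Activity scaled between no-compound and no-enzyme counts.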
On the technique in general: Scintillation proximity formats need no separation of bound from free tracer.

The target in assay [2] is T1, Histone-lysine N-methyltransferase EZH1 (Homo sapiens, UniProt Q92800).
T1 sequence (Q92800 whole entry): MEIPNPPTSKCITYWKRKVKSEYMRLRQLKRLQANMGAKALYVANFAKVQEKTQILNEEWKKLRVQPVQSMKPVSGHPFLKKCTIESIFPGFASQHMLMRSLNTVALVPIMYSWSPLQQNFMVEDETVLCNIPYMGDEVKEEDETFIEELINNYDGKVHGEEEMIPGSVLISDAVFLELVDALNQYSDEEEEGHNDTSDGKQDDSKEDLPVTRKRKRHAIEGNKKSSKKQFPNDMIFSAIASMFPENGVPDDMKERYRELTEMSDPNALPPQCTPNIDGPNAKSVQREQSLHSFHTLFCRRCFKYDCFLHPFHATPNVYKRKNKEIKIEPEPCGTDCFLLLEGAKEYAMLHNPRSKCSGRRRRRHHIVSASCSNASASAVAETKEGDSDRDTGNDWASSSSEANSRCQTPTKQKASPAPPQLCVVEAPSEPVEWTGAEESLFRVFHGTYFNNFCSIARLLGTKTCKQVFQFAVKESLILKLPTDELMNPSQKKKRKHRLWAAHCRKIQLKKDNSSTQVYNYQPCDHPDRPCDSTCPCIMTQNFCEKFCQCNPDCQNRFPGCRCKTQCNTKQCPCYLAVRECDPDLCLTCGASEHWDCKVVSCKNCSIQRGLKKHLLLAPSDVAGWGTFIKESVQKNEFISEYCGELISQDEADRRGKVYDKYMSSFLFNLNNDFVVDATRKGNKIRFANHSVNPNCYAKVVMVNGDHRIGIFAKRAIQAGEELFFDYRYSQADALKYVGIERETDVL
In words: Inhibition of EZH1 histone methyltransferase activity of EZH1/EED/SUZ12/RBBP4/AEBP2 protein complex (unknown origin) using histone H3 peptide as substrate (21 to 44 residues) in presence of [3H]-S-adenosylmethionine after 2 hrs by scintillation proximity assay. In outline:
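10 nM EZH1 pentameric complex with 4 μM 3H-SAM and 1 μM biotinylated H3(21–44) in 20 mM Tris-HCl pH 8, 5 mM DTT, 0.01% Triton X-100. Reaction run 1 h at 23 °C, stopped with guanidine hydrochloride, then captured 2 h on a streptavidin flash plate. Counts normalized to no-compound (100%) and no-enzyme (0%) controls.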

Chain of Histone-lysine N-methyltransferase EZH2 (Q15910 whole entry, the tested form may be a part, one chain of several): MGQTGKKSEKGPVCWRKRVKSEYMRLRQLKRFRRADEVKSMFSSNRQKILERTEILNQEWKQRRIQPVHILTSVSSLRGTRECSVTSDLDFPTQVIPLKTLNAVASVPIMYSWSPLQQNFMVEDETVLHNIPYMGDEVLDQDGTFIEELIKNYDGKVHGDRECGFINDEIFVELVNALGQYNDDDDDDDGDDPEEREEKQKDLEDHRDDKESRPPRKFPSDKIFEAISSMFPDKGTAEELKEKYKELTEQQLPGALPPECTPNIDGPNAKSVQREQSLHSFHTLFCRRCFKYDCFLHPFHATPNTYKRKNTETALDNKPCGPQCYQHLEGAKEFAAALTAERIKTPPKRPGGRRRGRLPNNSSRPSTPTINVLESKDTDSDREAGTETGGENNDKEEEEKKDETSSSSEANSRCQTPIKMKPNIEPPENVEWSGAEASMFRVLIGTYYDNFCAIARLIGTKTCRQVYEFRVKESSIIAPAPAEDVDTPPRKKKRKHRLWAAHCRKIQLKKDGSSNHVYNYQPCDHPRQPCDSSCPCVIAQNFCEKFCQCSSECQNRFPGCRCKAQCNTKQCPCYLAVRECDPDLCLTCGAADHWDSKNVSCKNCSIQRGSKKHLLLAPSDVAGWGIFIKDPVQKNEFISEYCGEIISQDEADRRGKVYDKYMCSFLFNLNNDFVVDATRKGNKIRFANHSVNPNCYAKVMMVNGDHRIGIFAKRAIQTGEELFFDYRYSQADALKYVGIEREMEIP

With `CCCc1cc(C)[nH]c(=O)c1CNC(=O)c1cc(-c2ccc(N3CCN(C(C)C)CC3)nc2)cc2c1cnn2C(C)C`, the 50% inhibitory concentration (IC50) in assay [1] was under 0.01 µM.
Regarding `CCc1cc(C)c(CNC(=O)c2cc(-c3ccc(N4CCN(C(C)C)CC4)nc3)cc3c2cnn3C(C)C)c(=O)[nH]1`, the results for the half-maximal inhibitory concentration (IC50) in assay [2] and in assay [1] were over 5 µM and 0.073 µM, respectively.
`CC(C)N1CCN(c2ccc(-c3cc(C(=O)NCc4ccc[nH]c4=O)c4cnn(C(C)C)c4c3)cn2)CC1`: the IC50 in assay [2] and in assay [1] was over 5 µM in each case.
For `CCCc1cc(C)[nH]c(=O)c1CNC(=O)c1nn(C(C)C)c2ccc(-c3ccc(N4CCN(C(C)C)CC4)nc3)cc12`, the IC50 in assay [2] and in assay [1] was over 5 µM in each case.
Consider `CCCc1cc(C)[nH]c(=O)c1CNC(=O)c1cc(-c2ccc(N3CCN(C(C)C)CC3)nc2)cc2nn(C(C)C)cc12`, for which the IC50 in assay [2] was over 2.5 µM; in assay [1], 0.384 µM.
Take `CCCc1cc(C)[nH]c(=O)c1CNC(=O)c1cc(-c2ccc(N3CCN(C(C)C)CC3)nc2)cc2c1cnn2CC1CCC1`: the IC50 is over 2.5 µM in assay [2] and 0.057 µM in assay [1].
As for `CCCc1cc(C)[nH]c(=O)c1CNC(=O)c1cc(-c2ccc(N3CCN(C(C)C)CC3)nc2)cc2c1cnn2C1CCCCC1`, the IC50 in assay [1] is under 0.01 µM.
Turning to `CCCc1cc(C)[nH]c(=O)c1CNC(=O)c1cc(-c2ccc(N3CCN(C(C)C)CC3)nc2)c2cnn(C(C)C)c2c1`, the figures for the IC50 in assay [2] and in assay [1] were over 5 µM and 0.54 µM, respectively.
Turning to `CCCc1cc(C)[nH]c(=O)c1CNC(=O)c1nn(C(C)C)c2cc(-c3ccc(N4CCN(C(C)C)CC4)nc3)ccc12`, the IC50 in assay [2] and in assay [1] was over 5 µM in each case.
As to `Cc1[nH]c(=O)c(CNC(=O)c2cc(-c3ccc(N4CCN(C(C)C)CC4)nc3)cc3c2cnn3C(C)C)c(C)c1C`, the IC50 in assay [2] is over 5 µM; in assay [1], 0.328 µM.
Turning to `CCCCC(CC)Cn1ncc2c(C(=O)NCc3c(CCC)cc(C)[nH]c3=O)cc(-c3ccc(N4CCN(C(C)C)CC4)nc3)cc21` (stereo not given), the figures for the half-inhibitory concentration (IC50) in assay [2] and in assay [1] were over 5 µM and 1.11 µM, respectively.
For `CCCc1cc(C)[nH]c(=O)c1CNC(=O)c1cc(-c2ccc(N3CCN(C(C)C)CC3)nc2)cc2c1cnn2CCCCCCO`, the concentration for half-maximal inhibition (IC50) in assay [2] turned out to be 0.394 µM; in assay [1], 0.025 µM.
With `Cc1cc(C)c(CNC(=O)c2cc(-c3ccc(N4CCN(C(C)C)CC4)nc3)cc3c2cnn3C(C)C)c(=O)[nH]1`, the IC50 in assay [2] is over 2.5 µM.
Take `Cc1[nH]c(=O)c(CNC(=O)c2cc(-c3ccc(N4CCN(C(C)C)CC4)nc3)cc3c2cnn3C(C)C)c2c1CCC2`: the results for the 50% inhibitory concentration (IC50) in assay [2] and in assay [1] were over 2.5 µM and 0.032 µM, respectively.
For the compound `CCC(C)c1cc(C)c(CNC(=O)c2cc(-c3ccc(N4CCN(C(C)C)CC4)nc3)cc3c2cnn3C(C)C)c(=O)[nH]1` (stereo not given), the 50% inhibitory concentration (IC50) in assay [2] is over 1.25 µM; in assay [1] it was 0.032 µM.
For the compound `CCCc1cc(C)[nH]c(=O)c1CNC(=O)c1cc(-c2ccc(N3CCN(C(C)C)CC3)nc2)cc2c1cnn2C1CCCCCC1`, the IC50 was over 2.5 µM in assay [2] and 0.117 µM in assay [1].
Taken in the same sequence, the figures for `CCCc1cc(C)[nH]c(=O)c1CNC(=O)c1cnn2c(-c3ccc(N4CCN(C(C)C)CC4)nc3)cccc12` were over 5 µM and over 5 µM.
For the compound `Cc1[nH]c(=O)c(CNC(=O)c2cc(-c3ccc(N4CCN(C(C)C)CC4)nc3)cc3c2cnn3C(C)C)c2c1CCCC2`, the IC50 in assay [2] and in assay [1] was over 2.5 µM throughout.
For `CCCc1cc(C)[nH]c(=O)c1CNC(=O)c1cc(-c2ccc(N3CCN(C(C)C)CC3)nc2)cc2c1cnn2C(C)(C)C`, the IC50 in assay [2] is 0.127 µM; in assay [1], under 0.01 µM.
As for `CCCc1cc(C)[nH]c(=O)c1CNC(=O)c1cc(-c2ccc(N3CCN(C(C)C)CC3)nc2)cc2c1cnn2C`, the IC50 is over 2.5 µM in assay [2] and 0.19 µM in assay [1].
As for `Cc1cc(O)c(CNC(=O)c2cc(-c3ccc(N4CCN(C(C)C)CC4)nc3)cc3c2cnn3C(C)C)c(=O)[nH]1`, the IC50 in assay [2] and in assay [1] was over 10 µM throughout.
Take `CC(C)N1CCN(c2ccc(-c3cc(C(=O)NC4CC(C)(C)NC(C)(C)C4)c4cnn(C(C)C)c4c3)cn2)CC1`: the IC50 in assay [2] and in assay [1] was over 10 µM each time.
`CCCc1cc(C)[nH]c(=O)c1CNC(=O)c1cc(-c2ccc(N3CCN(C(C)C)CC3)nc2)cc2c1cnn2C(CC)CC`: the IC50 is 0.126 µM in assay [2] and under 0.01 µM in assay [1].
Turning to `CCc1c(C)c[nH]c(=O)c1CNC(=O)c1cc(-c2ccc(N3CCN(C(C)C)CC3)nc2)cc2c1cnn2C(C)C`, the half-inhibitory concentration (IC50) in assay [2] was over 5 µM; in assay [1], 1.02 µM.
Turning to `Cc1cc(CC(C)C)c(CNC(=O)c2cc(-c3ccc(N4CCN(C(C)C)CC4)nc3)cc3c2cnn3C(C)C)c(=O)[nH]1`, the IC50 was 0.211 µM in assay [2] and under 0.01 µM in assay [1].
For the compound `Cc1cc(C(C)C)c(CNC(=O)c2cc(-c3ccc(N4CCN(C(C)C)CC4)nc3)cc3c2cnn3C(C)C)c(=O)[nH]1`, the concentration for half-maximal inhibition (IC50) in assay [2] is 0.32 µM; in assay [1], under 0.01 µM.
With `CCCc1cc(C)[nH]c(=O)c1CNC(=O)c1cc(-c2ccc(N3CCN(C(C)C)CC3)nc2)cc2c1cnn2C1CCCC1`, the figures for the half-maximal inhibitory concentration (IC50) in assay [2] and in assay [1] were 0.108 µM and under 0.01 µM, respectively.
For the compound `CCCc1cc(C)[nH]c(=O)c1CNC(=O)c1cc(-c2ccc(N3CCN(C(C)C)CC3)nc2)cc2c1cnn2CC1CCCCC1`, the concentration for half-maximal inhibition (IC50) in assay [2] was over 2.5 µM; in assay [1], 0.697 µM.
Taken in the same sequence, the figures for `Cc1cc(C(C)(C)C)[nH]c(=O)c1CNC(=O)c1cc(-c2ccc(N3CCN(C(C)C)CC3)nc2)cc2c1cnn2C(C)C` were over 10 µM and over 10 µM.
As for `Cc1cc(C2CCCC2)c(CNC(=O)c2cc(-c3ccc(N4CCN(C(C)C)CC4)nc3)cc3c2cnn3C(C)C)c(=O)[nH]1`, the concentration for half-maximal inhibition (IC50) in assay [2] was 0.086 µM; in assay [1] it was under 0.01 µM.
Take `CCCc1cc(C)[nH]c(=O)c1CNC(=O)c1cc(-c2ccc(N3CCN(C(C)C)CC3)nc2)cc2c1cnn2CC1CCCC1`: the results for the IC50 in assay [2] and in assay [1] were over 2.5 µM and 0.149 µM, respectively.
Take `CCCc1cc(C)[nH]c(=O)c1CNC(=O)c1cn2ccc(-c3ccc(N4CCN(C(C)C)CC4)nc3)cc2n1`: the concentration for half-maximal inhibition (IC50) in assay [2] and in assay [1] was over 10 µM throughout.
In the case of `CCCc1cc(C)[nH]c(=O)c1CNC(=O)c1cc(-c2ccc(N3CCN(C(C)C)CC3)nc2)cc2c1cnn2Cc1ccccc1`, the IC50 was over 5 µM in assay [2] and 0.28 µM in assay [1].
In the case of `CCCc1cc(C)[nH]c(=O)c1CNC(=O)c1cc(-c2ccc(N3CCN(C(C)C)CC3)nc2)cc2c1cnn2CCC1CCCCC1`, the IC50 in assay [2] is over 2.5 µM; in assay [1] it was over 1.25 µM.
The like results for `Cc1ncc(CNC(=O)c2cc(-c3ccc(N4CCN(C(C)C)CC4)nc3)cc3c2cnn3C(C)C)c(=O)[nH]1` were, in that order, over 10 µM and over 2.3 µM.
With `CCCc1cc(C)[nH]c(=O)c1CNC(=O)c1cccn2c(-c3ccc(N4CCN(C(C)C)CC4)nc3)cnc12`, the IC50 in assay [2] and in assay [1] was over 5 µM throughout.
Regarding `CC(C)N1CCN(c2ccc(-c3cc(C(=O)NCc4cnc[nH]c4=O)c4cnn(C(C)C)c4c3)cn2)CC1`, the IC50 in assay [2] and in assay [1] was over 10 µM throughout.
Regarding `Cc1cc(-c2ccccc2)[nH]c(=O)c1CNC(=O)c1cc(-c2ccc(N3CCN(C(C)C)CC3)nc2)cc2c1cnn2C(C)C`, the half-inhibitory concentration (IC50) in assay [2] and in assay [1] was over 10 µM each time.
In the case of `Cc1[nH]c(=O)[nH]c(=O)c1CNC(=O)c1cc(-c2ccc(N3CCN(C(C)C)CC3)nc2)cc2c1cnn2C(C)C`, the half-maximal inhibitory concentration (IC50) in assay [2] and in assay [1] was over 10 µM throughout.
